Measured values: ChEMBL document CHEMBL4689842, “EUbOPEN Chemogenomics Library wave 1” (2021)

Tested on: U2OS
Test: Multiplex assay against U2OS
Assay type: toxicity, cell-based
Conditions: human
How it was run: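 Cells stained live at seeding with Hoechst33342, BioTracker Green Microtubule Cytoskeleton Dye, MitoTracker Red and Annexin V Alexa Fluor 680 were imaged on a CQ1 microscope at 37°C and 5% CO2 after compound addition. Their classification by CellPathfinder machine-learning gating ran from Hoechst high-intensity objects versus normal cells, to healthy, pyknosed or fragmented nuclei among normal cells, to mitotic or apoptotic among pyknosed cells. Tubulin, mitochondrial-mass and membrane-permeability phenotypes are per cents of healthy-nucleus cells.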

[1] = 12 h, 1 µM, compound concentration 1 uM, replicate 1
[2] = 12 h, 1 µM, compound concentration 1 uM, replicate 2
[3] = 12 h, 10 µM, compound concentration 10 uM, replicate 1
[4] = 12 h, 10 µM, compound concentration 10 uM, replicate 2
[5] = 24 h, 1 µM, compound concentration 1 uM, replicate 1
[6] = 24 h, 1 µM, compound concentration 1 uM, replicate 2
[7] = 24 h, 10 µM, compound concentration 10 uM, replicate 1
[8] = 24 h, 10 µM, compound concentration 10 uM, replicate 2
[9] = 48 h, 1 µM, compound concentration 1 uM, replicate 1
[10] = 48 h, 1 µM, compound concentration 1 uM, replicate 2
[11] = 48 h, 10 µM, compound concentration 10 uM, replicate 1
[12] = 48 h, 10 µM, compound concentration 10 uM, replicate 2

## CN1CCC(=C2c3ccccc3CC(=O)c3sccc32)CC1.O=C(O)/C=C/C(=O)O [KETOTIFEN FUMARATE]
[1]
  Population Apoptotic (%): 63%
  Population Fragmented Nuclei (%): 10%
  Population Healthy Nuclei (%): 75%
  Population Hoechst High Intensity Objects (%): 5%
  Population Membrane Permeable-Phenotype (%): 15%
  Population Mitochondria Different-Phenotype (%): 19%
  Population Mitotic Cells (%): 36%
  Population Normal (%): 94%
  Population Pyknosed Nuclei (%): 13%
  Population Tubulin-Different-Phenotype (%): 19%
  Total Cell Count: 178
[2]
  Population Apoptotic (%): 75%
  Population Fragmented Nuclei (%): 6%
  Population Healthy Nuclei (%): 87%
  Population Membrane Permeable-Phenotype (%): 10%
  Population Mitochondria Different-Phenotype (%): 12%
  Population Mitotic Cells (%): 25%
  Population Pyknosed Nuclei (%): 6%
  Population Tubulin-Different-Phenotype (%): 9%
  Total Cell Count: 56
[3]
  Population Apoptotic (%): 52%
  Population Fragmented Nuclei (%): 15%
  Population Healthy Nuclei (%): 62%
  Population Hoechst High Intensity Objects (%): 5%
  Population Membrane Permeable-Phenotype (%): 15%
  Population Mitochondria Different-Phenotype (%): 90%
  Population Mitotic Cells (%): 48%
  Population Normal (%): 94%
  Population Pyknosed Nuclei (%): 21%
  Population Tubulin-Different-Phenotype (%): 97%
  Total Cell Count: 167
[4]
  Population Apoptotic (%): 33%
  Population Fragmented Nuclei (%): 2%
  Population Healthy Nuclei (%): 75%
  Population Hoechst High Intensity Objects (%): 1%
  Population Mitotic Cells (%): 66%
  Population Normal (%): 98%
  Population Pyknosed Nuclei (%): 22%
  Population Tubulin-Different-Phenotype (%): 95%
  Total Cell Count: 67
[5]
  Population Apoptotic (%): 48%
  Population Healthy Nuclei (%): 77%
  Population Hoechst High Intensity Objects (%): 5%
  Population Membrane Permeable-Phenotype (%): 8%
  Population Mitochondria Different-Phenotype (%): 16%
  Population Mitotic Cells (%): 52%
  Population Normal (%): 94%
  Population Pyknosed Nuclei (%): 14%
  Population Tubulin-Different-Phenotype (%): 11%
  Total Cell Count: 180
[6]
  Population Apoptotic (%): 100%
  Population Fragmented Nuclei (%): 8%
  Population Healthy Nuclei (%): 86%
  Population Hoechst High Intensity Objects (%): 7%
  Population Membrane Permeable-Phenotype (%): 9%
  Population Mitochondria Different-Phenotype (%): 10%
  Population Mitotic Cells (%): 0%
  Population Normal (%): 92%
  Population Pyknosed Nuclei (%): 5%
  Population Tubulin-Different-Phenotype (%): 4%
  Total Cell Count: 64
[7]
  Population Apoptotic (%): 62%
  Population Fragmented Nuclei (%): 14%
  Population Healthy Nuclei (%): 59%
  Population Hoechst High Intensity Objects (%): 6%
  Population Membrane Permeable-Phenotype (%): 5%
  Population Mitochondria Different-Phenotype (%): 96%
  Population Mitotic Cells (%): 37%
  Population Normal (%): 93%
  Population Pyknosed Nuclei (%): 25%
  Population Tubulin-Different-Phenotype (%): 85%
  Total Cell Count: 186
[8]
  Population Apoptotic (%): 59%
  Population Fragmented Nuclei (%): 6%
  Population Healthy Nuclei (%): 66%
  Population Hoechst High Intensity Objects (%): 2%
  Population Membrane Permeable-Phenotype (%): 22%
  Population Mitochondria Different-Phenotype (%): 98%
  Population Mitotic Cells (%): 40%
  Population Normal (%): 97%
  Population Pyknosed Nuclei (%): 27%
  Population Tubulin-Different-Phenotype (%): 88%
  Total Cell Count: 80
[9]
  Population Apoptotic (%): 40%
  Population Fragmented Nuclei (%): 4%
  Population Healthy Nuclei (%): 86%
  Population Hoechst High Intensity Objects (%): 4%
  Population Membrane Permeable-Phenotype (%): 5%
  Population Mitochondria Different-Phenotype (%): 13%
  Population Mitotic Cells (%): 59%
  Population Normal (%): 95%
  Population Pyknosed Nuclei (%): 8%
  Population Tubulin-Different-Phenotype (%): 11%
  Total Cell Count: 182
[10]
  Population Apoptotic (%): 28%
  Population Fragmented Nuclei (%): 8%
  Population Healthy Nuclei (%): 80%
  Population Hoechst High Intensity Objects (%): 2%
  Population Membrane Permeable-Phenotype (%): 4%
  Population Mitochondria Different-Phenotype (%): 9%
  Population Mitotic Cells (%): 71%
  Population Normal (%): 97%
  Population Pyknosed Nuclei (%): 11%
  Population Tubulin-Different-Phenotype (%): 7%
  Total Cell Count: 63
[11]
  Population Apoptotic (%): 66%
  Population Fragmented Nuclei (%): 12%
  Population Healthy Nuclei (%): 60%
  Population Membrane Permeable-Phenotype (%): 9%
  Population Mitochondria Different-Phenotype (%): 70%
  Population Mitotic Cells (%): 33%
  Population Pyknosed Nuclei (%): 27%
  Population Tubulin-Different-Phenotype (%): 72%
  Total Cell Count: 263
[12]
  Population Apoptotic (%): 57%
  Population Fragmented Nuclei (%): 7%
  Population Healthy Nuclei (%): 63%
  Population Hoechst High Intensity Objects (%): 7%
  Population Membrane Permeable-Phenotype (%): 16%
  Population Mitochondria Different-Phenotype (%): 75%
  Population Mitotic Cells (%): 42%
  Population Normal (%): 92%
  Population Pyknosed Nuclei (%): 29%
  Population Tubulin-Different-Phenotype (%): 78%
  Total Cell Count: 130
